KCNQ1 block = inhibitors of human KCNQ1 channel, primary screen, cell-based, thallium flux, high-throughput | B-score at 10 µM | actives 1.3% (n = 310,000) | AID 2642, 2010 | Potassium voltage-gated channel subfamily KQT member 1 (Homo sapiens), P51787 | CHO-K1 KCNQ1, FluxOR thallium flux fluorescence; stronger effect = higher value;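 active = compounds whose thallium flux B-score, printed positive for inhibition, exceeds three library SD while starting fluorescence stays within three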;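 also: channel opened by potassium depolarization with thallium stimulus after 20 min compound exposure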
Kir21 block = inhibitors of mouse Kir2.1 inward-rectifier potassium channel | HEK293-Kir2.1, FluxOR thallium flux fluorescence; stronger effect = lower value | AID 1672, 2009 | B-score at 10 µM | Inward rectifier potassium channel 2 (Mus musculus), P35561 | actives 0.85% (n = 310,000);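 active = fluorescence ratio B-score at or below minus 3 SD of library scores, with starting-brightness B-score within 2 SD, cut at about -4.2 in these data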;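 also: channel flux triggered by added potassium and thallium sulfate stimulus; B-score of peak minus minimum fluorescence over baseline after thallium stimulus; more negative B-score means stronger Kir2.1 block with less thallium influx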
Target sequence (P35561 whole entry, looked up): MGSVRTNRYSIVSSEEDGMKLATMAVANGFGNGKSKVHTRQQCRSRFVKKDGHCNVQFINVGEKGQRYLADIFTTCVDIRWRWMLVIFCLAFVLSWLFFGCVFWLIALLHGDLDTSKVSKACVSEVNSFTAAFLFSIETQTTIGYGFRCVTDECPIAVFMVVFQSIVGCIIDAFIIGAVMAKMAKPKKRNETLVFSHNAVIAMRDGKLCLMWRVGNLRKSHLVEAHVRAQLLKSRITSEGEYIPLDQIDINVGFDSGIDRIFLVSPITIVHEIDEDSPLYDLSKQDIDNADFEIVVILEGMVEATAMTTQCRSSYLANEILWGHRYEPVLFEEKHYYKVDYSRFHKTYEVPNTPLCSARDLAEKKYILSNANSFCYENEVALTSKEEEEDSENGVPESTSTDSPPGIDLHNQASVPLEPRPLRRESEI
KCNK3 inh = human KCNK3 channel inhibitors, primary screen, CHO cells, FluxOR thallium flux, B-score; FluxOR fluorescence; stronger effect = lower value; B-score at 10 µM; actives 0.84% (n = 340,000);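 active = B-score under library mean minus 4 SD, starting fluorescence ratio at most library mean plus 5 SD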;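 also: more negative B-score means stronger inhibition of thallium flux through KCNK3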
KCNK9 block = KCNK9 potassium channel inhibitors, primary screen, HEK293 cells, thallium flux. actives 1.2% (n = 310,000). AID 488922, 2010. FluxOR thallium flux fluorescence; stronger effect = lower value. Potassium channel subfamily K member 9 (Homo sapiens), Q9NPC2. B-score at 10 µM;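 active = ratio B-score over 3 SD below the library mean, with starting fluorescence within 5 SD of its mean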;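 also: negative B-score means less thallium flux so channel inhibition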
hERG rescue = hERG rescue from dofetilide block, primary screen, cell-based, CHO-hERG, FluxOR thallium flux, dofetilide IC70; Voltage-gated inwardly rectifying potassium channel KCNH2 (Homo sapiens), Q12809; dofetilide IC70 present; activation (rescue from dofetilide block), less the hit threshold, % at 10 µM; actives 0.51% (n = 310,000);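 active = activation above the mean of controls blocked by dofetilide plus 5 SD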;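 also: thallium influx through hERG after potassium depolarization seen as dye fluorescence rise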
KCNQ1 pot = potentiators or activators of KCNQ1 channel, primary screen, cell-based, thallium flux, high-throughput; B-score at 10 µM; Potassium voltage-gated channel subfamily KQT member 1 (Homo sapiens), P51787; CHO-K1 KCNQ1, thallium flux FluxOR fluorescence; stronger effect = higher value; actives 0.35% (n = 310,000);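 active = fluorescence ratio B-score, a plate-corrected score, at least three library SD, with initial intensity B-score within 5 SD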
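Schedule – 37 °C overnight plating, 90-min dark dye load, 20-min compound pretreatment · System – stable KCNQ1 CHO-K1 line · Probe or stimulus – thallium- and potassium-containing depolarizing buffer · Measured by – kinetic FluxOR fluorescence, 10 s baseline plus 110 s post-stimulus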
KCNK9 inh conf = KCNK9 potassium channel inhibitors, confirmation, HEK293 cells, thallium flux, duplicate; AID 492992, 2010; FluxOR thallium flux fluorescence; actives 43% (n = 4,900); inhibition, % at 10 µM; shares compounds with KCNK9 block;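 active = thallium signal inhibited by more than 5 SD of the compound-free buffer control wells, on both duplicate plates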
Kir21 sel = mouse Kir2.1 channel inhibition, confirmation, selectivity assay for KCNK9 modulator project, cell-based, HEK293, thallium flux; shares compounds with KCNK9 block; Kir2.1 cells, FluxOR thallium flux fluorescence; inhibition, % at 10 µM; actives 4% (n = 4,900); AID 492993, 2010;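 active = thallium signal drop more than 5 SD beyond the mean of the no-compound control wells, seen in both duplicate plates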;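 also: signal is fluorescence rise after thallium addition divided by baseline fluorescence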
HEK293 Tl ctr = thallium flux in non-induced HEK293 cells, confirmation, counter-screen for KCNK9 inhibitor project, cell-based, second counter screen, non-induced KCNK9-HEK293; shares compounds with KCNK9 block; FluxOR thallium flux; inhibition, % at 10 µM; actives 40% (n = 4,900);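 active = thallium signal drop beyond 5 SD of the untreated control mean, on both duplicate plates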
Large screens that a line does not name were inactive (follow-up assays come after a bar, where shown). A selection: hits, their analogues and other compounds. The true share with any hit is near 3.7%.

CCc1cc(C(=O)N2CCCc3ccccc32)sc1C	none
Cc1ccc(Cl)cc1NS(=O)(=O)Cc1ccccc1	none | KCNK9 inh conf inactive | Kir21 sel inactive | HEK293 Tl ctr inactive
Cc1ccccc1-n1c(SCC(=O)N2CCN(c3ccccn3)CC2)nnc1N1CCOCC1	none (no result: KCNQ1 block, Kir21 block, KCNK9 block, hERG rescue, KCNQ1 pot)
Cc1ccc(C(=O)Nc2cc([N+](=O)[O-])ccc2C)cc1	none
N#CC(c1ccccc1O)N1N=C(c2ccccc2)CC1c1ccccc1 (stereo not drawn)	KCNQ1 block 12, KCNK9 block -10 | KCNK9 inh conf 40% | Kir21 sel inactive | HEK293 Tl ctr 47%
O=C(Nc1ccccc1C(=O)Nc1ccncc1)c1ccccc1	none
O=C(c1ccco1)N1CCCC(N2CCN(c3cccc(C(F)(F)F)c3)CC2)C1 (stereo not drawn)	none | KCNK9 inh conf inactive | Kir21 sel inactive | HEK293 Tl ctr inactive
Cc1ccc(-c2nnc(CSc3nc(C(C)C)nc4sc(C)c(C)c34)o2)cc1	none | KCNK9 inh conf inactive | Kir21 sel inactive | HEK293 Tl ctr inactive
COc1cc(CNCCN2CCOCC2)ccc1OCc1ccc(Cl)cc1	none
Cc1ccc(CN2CCc3c(OCc4ccc(F)cc4)cccc3C2=O)cc1	KCNK9 block -13 | KCNK9 inh conf 71% | Kir21 sel inactive | HEK293 Tl ctr 42%
COc1ccc(NC(=S)N(CCN2CCOCC2)Cc2cc3cc4c(cc3[nH]c2=O)OCO4)cc1	none (no result: KCNK3 inh)
CCN(CC)S(=O)(=O)c1cccc(C(=O)NC2CCCCC2)c1	none
CC(C)N(Cc1ccccc1)C(=O)CCc1ccccc1	none | KCNK9 inh conf inactive | Kir21 sel inactive | HEK293 Tl ctr inactive
C=Cc1ccc(Cn2nc(-c3ccc(C)cc3)ccc2=O)cc1	none | KCNK9 inh conf inactive | Kir21 sel inactive | HEK293 Tl ctr inactive
CCCCCCNC(=O)c1cccc(-c2ccc(C)c3ccccc23)n1	none | KCNK9 inh conf inactive | Kir21 sel inactive | HEK293 Tl ctr inactive
Cn1c(CNC(=O)CNS(=O)(=O)c2ccc(F)cc2F)cc(=O)n(C)c1=O	none
Cn1ccc(C(=O)NC(=S)Nc2ccc([N+](=O)[O-])cc2O)n1	none
COc1ccc(Cl)cc1NC(=O)c1nnn(CC(=O)Nc2ccc(C)c(C)c2)c1N	none
COc1cccc(/C=C(/C#N)c2ccc(F)cc2)c1OCc1cccc(C(=O)O)c1	none
COc1cccc(-c2ccc(SCC(=O)c3ccccc3)nn2)c1	none | KCNK9 inh conf inactive | Kir21 sel inactive | HEK293 Tl ctr inactive
NC(=O)CC(NC(=O)c1ccc(Br)cc1)c1ccc(N2CCCCCCC2)c([N+](=O)[O-])c1 (stereo not drawn)	KCNK9 block -10 | KCNK9 inh conf 30% | Kir21 sel inactive | HEK293 Tl ctr 42%

Assay outcomes from PubChem.
